# Source: PubChem BioAssay (The Scripps Research Institute Molecular Screening Center)
# Compounds with a hit are over-represented: about 2% of the library has one in this group of screens.
# M1 ag: human M1 muscarinic receptor agonism. P11229. CHO-K1 hM1, Fluo-8 calcium fluorescence, agonist mode; 0% DMSO, 100% acetylcholine EC100. activation, % at 3 µM. hit rate 0.33% among 360,000. AID 588814;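 active = activation above the run's mean compound activation plus 3 SD, cut at about 16% in these data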;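 also: peak over basal fluorescence ratio within a 140 s kinetic read after compound addition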
# Target sequence (P11229 whole entry, looked up): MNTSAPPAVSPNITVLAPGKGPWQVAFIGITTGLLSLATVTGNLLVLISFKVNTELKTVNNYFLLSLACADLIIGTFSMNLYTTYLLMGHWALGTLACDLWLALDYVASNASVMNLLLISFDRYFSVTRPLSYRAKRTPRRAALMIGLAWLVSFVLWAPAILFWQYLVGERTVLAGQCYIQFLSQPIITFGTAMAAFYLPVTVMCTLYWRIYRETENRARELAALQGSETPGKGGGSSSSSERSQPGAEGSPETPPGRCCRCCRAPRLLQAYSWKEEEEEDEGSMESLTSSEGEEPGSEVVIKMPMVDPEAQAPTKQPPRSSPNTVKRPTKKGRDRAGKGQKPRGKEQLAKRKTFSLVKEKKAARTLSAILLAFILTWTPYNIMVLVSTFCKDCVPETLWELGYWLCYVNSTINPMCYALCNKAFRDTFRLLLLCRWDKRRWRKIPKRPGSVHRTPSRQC
# M5 antag: blocks acetylcholine activation of human M5 receptor; P08912; CHO-hM5 cells, Fluo-8 calcium fluorescence, ACh EC80; inhibition, % at 3 µM; hit rate 0.59% among 360,000;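 active = inhibition above a per-plate cutoff, the mean of that plate's test compounds plus 3 SD, cut at about 27% in these data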;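 also: 0% = acetylcholine EC80 with DMSO and 100% = DMSO without agonist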
# CHRM5 PAM: positive allosteric modulators of human muscarinic M5 receptor. P08912. CHO-K1 hM5, Fluo-8 calcium, ACh EC20 PAM; 0% = ACh EC20, 100% = ACh EC100. activation, % at 3 µM. hit rate 0.3% among 360,000. AID 624038;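 active = activation above the run cutoff, the mean activation of all test compounds plus 3 SD, cut at about 18% in these data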
#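 Replicates: One well per compound, no replicates | System: Human M5 receptor in CHO-K1 cells | Benchmarks: Low control EC20 acetylcholine (0%), high control EC100 acetylcholine (100%) | Probe or stimulus: Acetylcholine, EC20 level | Times: Fluo-8 loading 80 min at 37 °C plus 30 min room temperature | Signal: Intracellular calcium via Fluo-8 fluorescence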
# M1 antag: human CHRM1 antagonism | CHO-K1 hM1, Fluo-8 calcium fluorescence, ACh EC80 antagonist | inhibition, % at 3 µM | AID 588852 | hit rate 1.3% among 360,000 | P11229;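 active = percent inhibition above its own plate's cutoff, namely the mean of that plate's compound wells plus 3 SD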;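 also: peak over basal fluorescence ratio during 140 s after agonist addition; 0% = ACh EC80 plus DMSO and 100% = DMSO alone without agonist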
# M5 ag: CHRM5 agonism in calcium assay | P08912 | CHO-K1 hM5 cells, Fluo-8 calcium fluorescence; 0% DMSO wells, 100% maximal acetylcholine response | activation, % at 3 µM | hit rate 0.19% among 360,000;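 active = activation above the run's mean over test compounds plus 3 SD, cut at about 23% in these data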;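 also: signal is peak over basal fluorescence ratio across the kinetic read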
# CHRM1 PAM: potentiates human M1 receptor response to acetylcholine | P11229 | CHO-K1 hM1, Fluo-8 calcium fluorescence, ACh EC20; 0% = ACh EC20, 100% = maximal ACh | activation, % at 3 µM | hit rate 0.088% among 360,000; in the data active = activation above about 19%, passing the limit was not always enough
# * hit, by the source's call; . = no result given.
SMILES,M1 ag,M5 antag,CHRM5 PAM,M1 antag,M5 ag,CHRM1 PAM
Cc1cc2nnc(SC(C)C#N)n2c2ccccc12 (centres undefined),-4,0,1,-3,0,5
Cc1ccc(OCC(=O)NCc2cccs2)cc1,-6,0,0,-4,-4,10
c1ccc(CCNc2ncnc3ccccc23)cc1,-4,30*,-16,24,6,-12
CCCCCC1CC(=O)NC1(C(=O)OCC)C(=O)OCC (centres undefined),-1,17,-22,40*,2,-23
CNC(=O)c1cc(Oc2ccc(NC(=O)Nc3ccc(Cl)c(C(F)(F)F)c3)cc2)ccn1,-1,30*,-31,32,3,-17
CN1CCN(S(=O)(=O)c2ccc(NC(=O)c3cccc(S(=O)(=O)N4CCCC4)c3)cc2)CC1,-5,29*,-21,98*,-6,-23
CC1=NN(c2ccccc2)C(=O)/C1=C\C=C1\N(C)c2ccccc2C1(C)C,13,12,-7,11,17,-6
CCCCCCCC[n+]1cccc2c3ccccc3ccc21,-4,36*,-18,98*,-14,-23
COc1cccc(NC(=O)N(C)C[C@@H]2OCc3cnnn3CCCC(=O)N([C@@H](C)CO)C[C@H]2C)c1,-5,5,-3,-9,1,3
Cc1ccccc1S(=O)(=O)NC(=O)C1(C)CCN1C(=O)CC(c1ccccc1)c1ccccc1 (centres undefined),-3,-7,3,-15,0,7
CC(=O)N1CCN(C(=O)OC2CC3CC2[C@H]2CCCCN2C3=O)CC1 (some centres undefined),.,14,-10,.,1,.
Cc1cc(C)n(-c2nc(Nc3ccccc3C(F)(F)F)nc(-n3nc(C)cc3C)n2)n1,4,30*,-16,38,1,-19
CC(C)(C)OC(=O)C[C@@H]1C/C=C\C[C@@H](CC(=O)N(CCO)Cc2ccccc2)C(=O)N[C@@H](c2ccccc2)COC1=O,-4,29*,-26,15,0,-12
Cc1ccc(N(C)S(=O)(=O)c2cccc(C(=O)OCC(=O)c3c(N)n(C)c(=O)n(C)c3=O)c2)cc1,6,14,-33,33*,3,-16
CCOC(=O)N1CCN(C(=O)c2ccc(CN(c3ccccc3)S(C)(=O)=O)cc2)CC1,-2,4,-6,11,1,-5
CCn1c(C)c(C(C)=O)c(N2CCN(c3ccccn3)CC2)nc1=S,-14,0,-2,64*,-2,-33
Cc1ccccc1CC(=O)N1CCC(CCC(=O)NC2CC2)CC1,-1,2,1,-7,0,5
CCCN1C=CC(=CC=C(C#N)C#N)C=C1,10,23,-15,11,31*,-1
Cc1cc(C[n+]2ncsc2N)c2ncccc2c1,-4,6,-4,6,-15,-5
COc1ccc(/C=C/CN2CCN(Cc3ccccc3)C(CCO)C2)cc1 (centres undefined),-13,-20,2,6,-7,-9
CCN(CC)CC(=O)N1c2ccccc2Sc2ccc(Cl)cc21,-4,97*,-49,99*,-17,-20
Cc1ccc(SCC(=O)OCC(=O)N(C)CC(=O)Nc2ccc(F)cc2)cc1C,32*,-7,11,-7,50*,7
CC(C)(C)c1ccc(-n2ncc3c2CCCC3NC(=O)CN2CCCCC2=O)cc1 (centres undefined),-4,-15,8,19,1,-12
NNC(=O)c1ccc(CN2C(=O)c3cccc4cccc2c34)cc1,34*,0,-5,-12,-2,15
CCN(CC)CCNC(=O)CNC(=O)c1nn(-c2ccc(OC)cc2)c(=O)c2ccccc12,-11,-4,5,-19,-5,13
